Measured values from ChEMBL document CHEMBL2021865, “Design, synthesis and structure-activity relationship of N-substituted tropane muscarinic acetylcholine receptor antagonists” (Bioorg Med Chem Lett, 2012).
Active and inactive are the calls of the source. The rule behind the calls is not given here.

Columns and labels:
[1] = biological target: T1, Muscarinic acetylcholine receptor M3 (Homo sapiens, UniProt P20309); test: Antagonist activity at human muscarinic acetylcholine M3 receptor expressed in CHO cells assessed as inhibition of Ach-induced calcium mobilization by FLIPR analysis; assay type: functional, cell-based
Outline: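 Calcium mobilization read by standard FLIPR protocol. IC50 in nM, mean of two or more independent assays.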
Target sequence in this assay (P20309 whole entry): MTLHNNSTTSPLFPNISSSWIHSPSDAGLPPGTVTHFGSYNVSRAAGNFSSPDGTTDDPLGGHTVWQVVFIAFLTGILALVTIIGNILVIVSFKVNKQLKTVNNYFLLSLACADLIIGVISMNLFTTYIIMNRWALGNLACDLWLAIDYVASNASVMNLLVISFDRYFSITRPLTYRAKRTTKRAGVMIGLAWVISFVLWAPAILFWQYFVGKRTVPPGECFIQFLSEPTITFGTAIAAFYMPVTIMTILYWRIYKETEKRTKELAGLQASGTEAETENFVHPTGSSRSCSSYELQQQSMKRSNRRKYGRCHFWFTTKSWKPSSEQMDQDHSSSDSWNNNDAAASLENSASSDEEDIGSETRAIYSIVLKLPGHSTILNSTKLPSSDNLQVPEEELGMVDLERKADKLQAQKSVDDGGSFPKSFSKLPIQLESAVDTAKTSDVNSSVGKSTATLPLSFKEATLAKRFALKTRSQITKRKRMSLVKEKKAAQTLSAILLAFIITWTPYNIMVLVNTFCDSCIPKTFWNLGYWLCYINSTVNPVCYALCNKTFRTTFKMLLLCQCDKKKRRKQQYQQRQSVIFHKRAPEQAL

[2] = biological target: T1, Muscarinic acetylcholine receptor M3; test: Antagonist potency at human muscarinic acetylcholine M3 receptor expressed in CHO cells assessed as inhibition of Ach-induced calcium mobilization by FLIPR analysis relative to control; assay type: functional, cell-based; details: for Kb: read-out: pA2 (converted)
Outline: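 Human M3 receptor in CHO cells, ACh-stimulated calcium mobilization by FLIPR. pA2 derived from the ratio of the ACh EC50 with and without antagonist. Run only where the IC50 was below 10 nM. Values above 11 could not be determined accurately.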
Target sequence in this assay (P20309 whole entry): as above

[3] = biological target: T1, Muscarinic acetylcholine receptor M3; test: Displacement of [3H]-N-methyl scopolamine from muscarinic acetylcholine M3 receptor expressed in CHO cell membrane; assay type: cell membranes
Outline: (§1)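 Membranes from CHO cells, SPA-format radioligand binding against 0.5 nM [3H]-N-methyl scopolamine. Values are the mean of three independent assays.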
Target sequence in this assay (P20309 whole entry): as above

[4] = biological target: T2, Muscarinic acetylcholine receptor M2 (Homo sapiens, UniProt P08172); test: Displacement of [3H]-N-methyl scopolamine from muscarinic acetylcholine M2 receptor expressed in CHO cell membrane; assay type: cell membranes; outline: as §1
T2 sequence (P08172 whole entry): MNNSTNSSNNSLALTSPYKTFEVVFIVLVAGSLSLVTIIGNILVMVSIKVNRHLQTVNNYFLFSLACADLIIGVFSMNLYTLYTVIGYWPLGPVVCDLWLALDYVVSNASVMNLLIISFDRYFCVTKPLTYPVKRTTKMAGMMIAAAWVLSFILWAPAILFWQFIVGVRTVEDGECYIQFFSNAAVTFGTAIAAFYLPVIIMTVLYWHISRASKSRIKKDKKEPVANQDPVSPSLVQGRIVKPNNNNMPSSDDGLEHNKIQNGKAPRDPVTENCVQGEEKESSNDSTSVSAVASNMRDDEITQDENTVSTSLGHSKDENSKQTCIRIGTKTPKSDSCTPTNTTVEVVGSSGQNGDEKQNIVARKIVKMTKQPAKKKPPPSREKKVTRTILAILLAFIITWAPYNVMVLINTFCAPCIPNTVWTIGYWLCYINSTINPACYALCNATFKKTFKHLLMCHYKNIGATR

Rattus norvegicus = test: Oral bioavailability in rat at 2 mg/kg; assay type: ADME, organism-based; details: in vivo, BLD = below limit of detection
Outline: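 Rats dosed orally at 2 mg/kg. Percent bioavailability calculated from plasma levels.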

Mus musculus [5] = test: Antagonist potency at muscarinic acetylcholine M3 receptor in intranasally dosed mouse assessed as inhibition of Mch-induced bronchoconstriction; assay type: functional
Outline: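 Conscious mice challenged with methacholine to induce bronchoconstriction. ED50 expressed as µg per mouse, n = 1.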

Mus musculus [6] = test: Bronchoprotective activity in mouse against methacholine-induced bronchoconstriction assessed as time duration of bronchoprotection at 0.05 ug administered intranasally; assay type: functional
Outline: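 Conscious mice, methacholine-induced bronchoconstriction. Duration of bronchoprotection taken as the time to 50% loss of maximum protection.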

[7] = biological target: T3, Muscarinic acetylcholine receptor M1 (Homo sapiens, UniProt P11229); test: Displacement of [3H]-N-methyl scopolamine from muscarinic acetylcholine M1 receptor expressed in CHO cell membrane; assay type: cell membranes; outline: as §1
T3 sequence (P11229 whole entry): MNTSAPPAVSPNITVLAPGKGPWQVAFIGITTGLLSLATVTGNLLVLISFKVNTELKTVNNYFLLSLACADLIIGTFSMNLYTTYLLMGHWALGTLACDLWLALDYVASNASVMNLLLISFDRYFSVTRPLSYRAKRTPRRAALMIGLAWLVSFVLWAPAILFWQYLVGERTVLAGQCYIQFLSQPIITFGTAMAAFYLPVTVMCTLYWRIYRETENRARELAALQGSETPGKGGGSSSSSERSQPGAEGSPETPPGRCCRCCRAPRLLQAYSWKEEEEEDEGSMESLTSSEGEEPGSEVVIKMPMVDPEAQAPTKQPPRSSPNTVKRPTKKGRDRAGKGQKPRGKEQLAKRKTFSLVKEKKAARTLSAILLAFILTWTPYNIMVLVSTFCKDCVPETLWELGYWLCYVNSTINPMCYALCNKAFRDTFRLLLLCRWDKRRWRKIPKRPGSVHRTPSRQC

[8] = Plasma clearance in rat at 1 mg/kg, iv; assay type: ADME, organism-based; set-up: dose 1 mg/kg, route intravenous
Outline: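 Rats dosed iv at 1 mg/kg. Systemic plasma clearance in ml/min/kg.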

[9] = biological target: T1, Muscarinic acetylcholine receptor M3
Target sequence in this assay (P20309 whole entry, looked up): as the sequence (P20309 whole entry) above

SMILES	IC50 [1]	Kb [2]	also measured
C[N+]1(CCCC#N)[C@@H]2CC[C@H]1C[C@@H](CC(C#N)(c1ccccc1)c1ccccc1)C2 (mixture of isomers)	< 10 nM	0.158 nM	
C[N@+]1(CCCOCc2ccccc2)C2CCC1C[C@@H](CC(C#N)(c1ccccc1)c1ccccc1)C2	< 10 nM	0.0398 nM	
CCC[N+]1(C)[C@@H]2CC[C@H]1C[C@@H](CC(C#N)(c1ccccc1)c1ccccc1)C2 (mixture of isomers)	< 10 nM	0.0501 nM	
C[N@+]1(CCCc2ccccc2)C2CCC1C[C@@H](CC(C#N)(c1ccccc1)c1ccccc1)C2	< 10 nM	< 0.01 nM	
C[N+]1(CC2CC2)[C@@H]2CC[C@H]1C[C@@H](CC(C#N)(c1ccccc1)c1ccccc1)C2 (mixture of isomers)	< 10 nM	0.0501 nM	
C[N@+]1(CC2CC2)C2CCC1C[C@@H](CC(C#N)(c1ccccc1)c1ccccc1)C2	< 10 nM	0.0251 nM	
COCCOCC[N+]1(C)[C@@H]2CC[C@H]1C[C@@H](CC(C#N)(c1ccccc1)c1ccccc1)C2 (mixture of isomers)	< 10 nM	0.631 nM	
C=CCCCC[N+]1(C)[C@@H]2CC[C@H]1C[C@@H](CC(C#N)(c1ccccc1)c1ccccc1)C2 (mixture of isomers)	85.2 nM		
CCCCCC[N@+]1(C)C2CCC1C[C@H](CC(C#N)(c1ccccc1)c1ccccc1)C2	< 10 nM	< 0.01 nM	
C=CCCCC[N@+]1(C)C2CCC1C[C@H](CC(C#N)(c1ccccc1)c1ccccc1)C2 [listing 1 of 2 here]	< 10 nM	< 0.01 nM	
C[N@+]1(CCOc2ccccc2)C2CCC1C[C@@H](CC(C#N)(c1ccccc1)c1ccccc1)C2	< 10 nM	< 0.01 nM	
C[N+]1(CCO)[C@@H]2CC[C@H]1C[C@@H](CC(C#N)(c1ccccc1)c1ccccc1)C2 (mixture of isomers)	< 10 nM	0.158 nM	
C[N@+]1(CCCOc2ccccc2)C2CCC1C[C@@H](CC(C#N)(c1ccccc1)c1ccccc1)C2	< 10 nM	< 0.01 nM	
COCC[N+]1(C)[C@@H]2CC[C@H]1C[C@@H](CC(C#N)(c1ccccc1)c1ccccc1)C2 (mixture of isomers)	< 10 nM	0.501 nM	
C[N+]1(CCC2CCCCC2)[C@@H]2CC[C@H]1C[C@@H](CC(C#N)(c1ccccc1)c1ccccc1)C2 (mixture of isomers)	109 nM		
C=CC[N+]1(C)[C@@H]2CC[C@H]1C[C@@H](CC(C#N)(c1ccccc1)c1ccccc1)C2 (mixture of isomers)	< 10 nM	1.26 nM	
C[N+]1(Cc2ccccc2)[C@@H]2CC[C@H]1C[C@@H](CC(C#N)(c1ccccc1)c1ccccc1)C2 (mixture of isomers)	318 nM		
C=CCCCC[N@+]1(C)C2CCC1C[C@H](CC(C#N)(c1ccccc1)c1ccccc1)C2.[Br-]			Ki [3]: 0.16 nM; pA2 ([2]; cho): > 11; Ki [4]: 0.1 nM; F (Rattus norvegicus): BLD; ED50 (Mus musculus [5]): 0.02 µg; Time (Mus musculus [6]): >96 h; Ki [7]: 0.12 nM; clearance [8]: 125 mL/min/kg
C[N@+]1(CC2CC2)C2CCC1C[C@H](CC(C#N)(c1ccccc1)c1ccccc1)C2	26.3 nM		
C=CCCCC[N@+]1(C)C2CCC1C[C@H](CC(C#N)(c1ccccc1)c1ccccc1)C2 [listing 2 of 2 here]			pA2 [9]: Active
CC[N+]1(C)[C@@H]2CC[C@H]1C[C@@H](CC(C#N)(c1ccccc1)c1ccccc1)C2 (mixture of isomers)	< 10 nM	0.0501 nM	
CCCC[N@+]1(C)C2CCC1C[C@H](CC(C#N)(c1ccccc1)c1ccccc1)C2	< 10 nM	< 0.01 nM	
C[N+]1(CC2CCCCC2)[C@@H]2CC[C@H]1C[C@@H](CC(C#N)(c1ccccc1)c1ccccc1)C2 (mixture of isomers)	89.6 nM		
CCCCCCCC[N@+]1(C)C2CCC1C[C@H](CC(C#N)(c1ccccc1)c1ccccc1)C2	< 10 nM	0.0794 nM	
CCCCCCCCCCCC[N+]1(C)[C@@H]2CC[C@H]1C[C@H](CC(C#N)(c1ccccc1)c1ccccc1)C2 (mixture of isomers)	64 nM		
C[N@+]1(CCOCc2ccccc2)C2CCC1C[C@@H](CC(C#N)(c1ccccc1)c1ccccc1)C2	< 10 nM	< 0.01 nM	
C=CCCCC[N@+]1(C)C2CCC1C[C@@H](CC(C#N)(c1ccccc1)c1ccccc1)C2	32 nM		
